Test results reported in ChEMBL document CHEMBL1127305, “kappa Opioid receptor selective affinity labels: electrophilic benzeneacetamides as kappa-selective opioid antagonists” (J Med Chem, 1994).

Tests used:
Format in all cases: functional, organism-based
Cavia porcellus [1] = species on record: Cavia porcellus; assay: Tested for agonist potency by conducting tests on electrically stimulated guinea pig ileal longitudinal muscle preparation; details: Muscle tissue
Method in brief: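 Electrically stimulated guinea pig ileal longitudinal muscle preparation. Values are arithmetic means of at least three experiments.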

Cavia porcellus [2] = species on record: Cavia porcellus; assay: Tested for wash-resistant activity after forty post-washes (for removal of naltrexone) with Kreb's buffer pre-incubated with compound
Method in brief: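 Agonist-treated guinea pig ileal longitudinal muscle was washed, then incubated with naltrexone (500 nM) for 15 min. A further forty washes with Krebs' buffer followed. Read-out was percent recovery of twitch height.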

Cavia porcellus [3] = species on record: Cavia porcellus; assay: Tested for wash-resistant activity by incubating guinea pig ileal longitudinal muscle (pre-treated with the compound) with naltrexone (500 nM).Number of determinations, n=3; details: Muscle tissue
Method in brief: (§1)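 Agonist-treated guinea pig ileal longitudinal muscle was first washed forty times with Krebs' buffer. It was then incubated with naltrexone (500 nM) for 15 min. Read-out was percent recovery of twitch height.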

Cavia porcellus [4] = species on record: Cavia porcellus; assay: Tested for wash-resistant activity in guinea pig ileal longitudinal muscle preparation, after forty washes with Kreb's buffer pre-incubated with compound; details: Muscle tissue
Method in brief: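 Electrically stimulated guinea pig ileal longitudinal muscle was incubated with agonist, then given forty washes with Krebs' buffer. Read-out was percent recovery of twitch height.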

Cavia porcellus [5] = species on record: Cavia porcellus; assay: Tested for wash-resistant activity by incubating guinea pig ileal longitudinal muscle (pre-treated with the compound) with naltrexone (500 nM). Number of determinations, n=3; details: Muscle tissue; method in brief: as §1

SMILES	IC50 (Cavia porcellus [1]) [nM]	also measured
CN(C(=O)Cc1ccc(Cl)c(Cl)c1)[C@H](CN1CCCC1)c1cccc(N=C=S)c1	23.8	Recovery (Cavia porcellus [2]): 0%; Recovery (Cavia porcellus [3]): 41%; Recovery (Cavia porcellus [4]): 0%
COC(=O)/C=C/C(=O)Nc1ccc([C@@H](CN2CCCC2)N(C)C(=O)Cc2ccc(Cl)c(Cl)c2)cc1	11.2	–
CN(C(=O)Cc1ccc(Cl)c(Cl)c1)[C@H](CN1CCCC1)c1ccc(N=C=S)cc1	38.6	–
CN(C(=O)Cc1ccc(Cl)c(Cl)c1)[C@H](CN1CCCC1)c1ccccc1 [ICI-199,441]	0.27	Recovery (Cavia porcellus [5]): 59%; Recovery (Cavia porcellus [4]): 20%
CN(C(=O)Cc1ccc(Cl)c(Cl)c1)[C@H](CN1CCCC1)c1cccc(N)c1	0.17	–
CN(C(=O)Cc1ccc(Cl)c(Cl)c1)C(CN1CCCC1)c1ccc(N)cc1 (stereo not drawn)	0.65	–
CN(C(=O)Cc1ccc(Cl)c(Cl)c1)[C@@H](CN1CCCC1)c1ccccc1	198	–
COC(=O)/C=C/C(=O)Nc1cccc([C@@H](CN2CCCC2)N(C)C(=O)Cc2ccc(Cl)c(Cl)c2)c1	29	–
